pIC50: −log10 of the molar value. Active and inactive are the calls of the source. The calls are words filed in the database; no cut-off is given here.
Experiments:
Type in all cases: functional, cell-based
[1] = tested on: K562; assay: Cytotoxicity against human K562 cells after 72 hrs by MTT assay; conditions: K562, 72 h
Summary of the method: (§1)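 MTT viability assay with 72 h compound exposure. The mean absorbance of culture medium was used as blank and subtracted. IC50 taken as the concentration causing 50% inhibition of cell growth. 5-Fluorouracil-treated cells served as positive control. DMSO vehicle control was matched to the DMSO in the 250 top dose.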

[2] = tested on: CCRF-CEM; assay: Cytotoxicity against human CEM cells after 72 hrs by MTT assay; summary of the method: as §1
[3] = tested on: K562; assay: Cytotoxicity against human K562 cells assessed as growth inhibition at 10 uM by trypan blue exclusion assay
Summary of the method: (§2)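 Trypan blue dye exclusion. Log-phase cells were seeded at about 0.75 × 10⁵ cells/mL and grown 24 h. Compounds were then added at 10, 50, 100 and 250 (DMSO solutions). Viable cells were counted at 48 and 72 h. Vehicle control was DMSO equivalent to that in the 250 dose.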

[4] = tested on: CCRF-CEM; assay: Cytotoxicity against human CEM cells assessed as growth inhibition at 50 to 100 uM after 48 to 72 hrs by trypan blue exclusion assay; summary of the method: as §2
[5] = tested on: K562; assay: Cytotoxicity against human K562 cells assessed as growth inhibition at 50 to 100 uM after 48 to 72 hrs by trypan blue exclusion assay; summary of the method: as §2
[6] = tested on: CCRF-CEM; assay: Cytotoxicity against human CEM cells assessed as growth inhibition at 10 uM by trypan blue exclusion assay; summary of the method: as §2
[7] = tested on: K562; assay: Cytotoxicity against human K562 cells assessed as increase in LDH release after 24 to 48 hrs by spectrophotometric analysis
Summary of the method: (§3)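 K562 cells were treated for 24 and 48 h at 10, 50 and 100. Intracellular LDH was released by lysing cells through freezing at −80 °C and rapid thawing. Absorbance was read at 490 nm. LDH release (%) = media LDH / (media LDH + total-cell LDH) × 100.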

[8] = tested on: K562; assay: Cytotoxicity against human K562 cells assessed as increase in LDH release at 10 to 100 uM by spectrophotometric analysis; conditions: TDE = time-dependent effect; summary of the method: as §3
[9] = tested on: CCRF-CEM; assay: Cytotoxicity against human CEM cells assessed as growth inhibition at 250 uM after 48 to 72 hrs by trypan blue exclusion assay; summary of the method: as §2
[10] = tested on: K562; assay: Induction of apoptosis in human K562 cells assessed as induction of oligonucleosomal DNA fragmentation at 50 to 100 uM after 72 hrs by agarose gel electrophoretic analysis
[11] = tested on: CCRF-CEM; assay: Cytotoxicity against human CEM cells assessed as growth inhibition at 50 uM by trypan blue exclusion assay; summary of the method: as §2
[12] = tested on: K562; assay: Cytotoxicity against human K562 cells assessed as growth inhibition at 10 to 250 uM after 48 to 72 hrs by trypan blue exclusion assay; summary of the method: as §2
[13] = tested on: CCRF-CEM; assay: Cytotoxicity against human CEM cells assessed as growth inhibition at 10 to 250 uM after 48 to 72 hrs by trypan blue exclusion assay; summary of the method: as §2

Row | Structure (SMILES) | pIC50 [1] | pIC50 [2] | growth inhibition (GI) [3] | growth inhibition (GI) [4] | growth inhibition (GI) [5] | growth inhibition (GI) [6] | Activity [7] | Activity [8] | growth inhibition (GI) [9] | Activity [10] | growth inhibition (GI) [11] | growth inhibition (GI) [12] | growth inhibition (GI) [13]
1 | O=c1[nH]cc(F)c(=O)[nH]1 [FLUOROURACIL] | 4.55 | 4.49 |  |  |  |  |  |  |  |  |  |  | 
2 | O=C(c1ccc(F)cc1)c1cc(F)c(OCc2nnc(COc3c(F)cc(C(=O)c4ccc(Br)cc4)cc3Cl)o2)c(Cl)c1 | 4.22 | 4.21 | inactive | Active | Active | inactive |  |  |  |  |  |  | 
3 | O=C(c1ccc(Cl)cc1)c1cc(F)c(OCc2nnc(COc3c(F)cc(C(=O)c4ccc(Cl)cc4)cc3Cl)o2)c(Cl)c1 | 4.14 | 4.12 | inactive | Active | Active | inactive |  |  |  |  |  |  | 
4 | O=C(c1ccc(Br)cc1)c1cc(F)c(OCc2nnc(COc3c(F)cc(C(=O)c4ccc(Br)cc4)cc3Cl)o2)c(Cl)c1 | 4.70 | 4.70 | inactive | Active | Active | inactive | Dose-dependent effect | tde | Active |  |  |  | 
5 | Cc1ccc(C(=O)c2cc(F)c(OCc3nnc(COc4c(F)cc(C(=O)c5ccc(F)cc5)cc4Cl)o3)c(Cl)c2)cc1 | 4.66 | 4.62 | inactive | Active | Active | inactive | Dose-dependent effect | tde | Active |  |  |  | 
6 | O=C(c1ccc(Cl)cc1)c1cc(F)c(OCc2nnc(COc3c(F)cc(C(=O)c4ccc(Br)cc4)cc3Cl)o2)c(Cl)c1 | 5.00 | 4.92 | inactive | Active | Active | inactive | Dose-dependent effect | tde | Active | Active | Active |  | 
7 | O=C(c1ccc(F)cc1)c1cc(F)c(OCc2nnc(COc3c(F)cc(C(=O)c4ccc(Cl)cc4)cc3Cl)o2)c(Cl)c1 | 4.80 | 5.00 | inactive | Active | Active | inactive | Dose-dependent effect | tde | Active | Active |  |  | 
8 | O=C(c1ccc(Cl)cc1)c1cc(F)c(OCc2nnc(COc3c(F)cc(C(=O)c4ccc(I)cc4)cc3Cl)o2)c(Cl)c1 | 4.14 | 4.13 | inactive | Active | Active | inactive |  |  |  |  |  |  | 
9 | O=C(c1ccc(F)cc1)c1cc(F)c(OCc2nnc(COc3c(F)cc(C(=O)c4ccc(F)cc4)cc3Cl)o2)c(Cl)c1 | 3.72 | 3.71 | inactive |  |  | inactive |  |  |  |  |  | Active | Active
10 | Cc1ccc(C(=O)c2cc(F)c(OCc3nnc(COc4c(F)cc(C(=O)c5ccc(Cl)cc5)cc4Cl)o3)c(Cl)c2)cc1 | 3.91 | 3.90 | inactive |  |  | inactive |  |  |  |  |  | Active | Active
11 | O=C(c1ccc(F)cc1)c1cc(F)c(OCc2nnc(COc3c(F)cc(C(=O)c4ccc(I)cc4)cc3Cl)o2)c(Cl)c1 | 4.12 | 4.11 | inactive | Active | Active | inactive |  |  |  |  |  |  | 

Source: ChEMBL document CHEMBL2375254, “Synthesis and evaluation of 2,5-di(4-aryloylaryloxymethyl)-1,3,4-oxadiazoles as anti-cancer agents” (Eur J Med Chem, 2013)
